In brackets after ≈: the same amount, converted by molar mass.
Columns and labels:
Rattus norvegicus [1] = assay: Anticancer activity against lymphoid leukemia P388 in rats at a dose of 10 mg/kg; type: functional
How it was run: (§1)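 Lymphoid leukaemia P 388 in rats, four animals per group, given 10 mg/kg. Survivors counted. Activity expressed as T/C (%) of treated versus control.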

Rattus norvegicus [2] = assay: Number of survivors out of 4 rats treated at 10 mg/kg; type: functional; how it was run: as §1
Aspergillus fumigatus = assay: Minimum inhibitory concentration towards Aspergillus fumigatus; type: functional
Candida albicans [3] = assay: Minimum inhibitory concentration towards Candida albicans; type: functional
Cryptococcus neoformans [4] = assay: Minimum inhibitory concentration towards Cryptococcus neoformans; type: functional
Klebsiella pneumoniae = assay: Minimum inhibitory concentration towards Klebsiella pneumoniae; type: functional
Microsporum canis = assay: Minimum inhibitory concentration towards Microsporum canis; type: functional
Pseudomonas aeruginosa = assay: Minimum inhibitory concentration towards Pseudomonas aeruginosa; type: functional
Staphylococcus aureus = assay: Minimum inhibitory concentration towards Staphylococcus aureus; type: functional
Trichophyton benhamiae = assay: Minimum inhibitory concentration towards Trichophyton mentagrophytes; type: functional, Trichophyton mentagraphytes
[5] = test system: Agrobacterium tumefaciens; assay: Minimum inhibitory concentration towards Agrobacterium tumefaciens; type: functional
Rattus norvegicus [6] = assay: Anticancer activity against Lymphoid Leukemia L-1210 in rats at dose of 1.56 mg/kg; type: functional
How it was run: (§2)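 Lymphoid leukaemia L-1210 in rats, six animals per dose group, doses 1.56–25 mg/kg. Survivors counted per group. T/C (%) compares a tumour evaluation parameter in treated versus control animals.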

Rattus norvegicus [7] = assay: Anticancer activity against Lymphoid Leukemia L-1210 in rats at dose of 3.12 mg/kg; type: functional; how it was run: as §2
Rattus norvegicus [8] = assay: Anticancer activity against Lymphoid Leukemia L-1210 in rats at dose of 6.25 mg/kg; type: functional; how it was run: as §2
Rattus norvegicus [9] = assay: Number of survivors out of 6 rats treated at 1.56 mg/kg; type: functional; how it was run: as §2
Rattus norvegicus [10] = assay: Number of survivors out of 6 rats treated at 3.12 mg/kg; type: functional; how it was run: as §2
Rattus norvegicus [11] = assay: Number of survivors out of 6 rats treated at 6.25 mg/kg; type: functional; how it was run: as §2
Candida albicans [12] = assay: Minimum inhibitory concentration towards C. albicans; value ranges from 7.8-7.9 ug/mL; type: functional, organism-based
Cryptococcus neoformans [13] = assay: Minimum inhibitory concentration towards C. neoformans; value ranges from 3.5-3.9 ug/mL; type: functional, organism-based
Influenza A virus = assay: In vitro antiviral activity of compound against Influenza-A virus; type: functional
Rattus norvegicus [14] = assay: Anticancer activity against Lymphoid Leukemia L-1210 in rats at dose of 12.5 mg/kg; type: functional
Rattus norvegicus [15] = assay: Anticancer activity against Lymphoid Leukemia L-1210 in rats at dose of 25.0 mg/kg; Toxic; type: functional, organism-based; set-up: dose 25 mg/kg
Rattus norvegicus [16] = assay: Number of survivors out of 6 rats treated at 12.5 mg/kg; type: functional
Rattus norvegicus [17] = assay: Number of survivors out of 6 rats treated at 25 mg/kg; type: functional; how it was run: as §2

Work on O=C1C=C(SCCC(=O)N2CCCCC2)C(=O)c2ccccc21 yielded a T/C (Rattus norvegicus [1]) of 30% and a Survivors (Rattus norvegicus [2]) of 4.

In the case of O=C(O)c1ccccc1SC1=CC(=O)c2c(Cl)ccc(O)c2C1=O, the MIC (Aspergillus fumigatus) is reported as > 50 µg/mL, the MIC (Candida albicans [3]) is reported as > 50 µg/mL and the MIC (Cryptococcus neoformans [4]) is reported as > 50 µg/mL. The MIC (Klebsiella pneumoniae) was 25 µg/mL (≈ 69.3 µM), the MIC (Microsporum canis) was > 50 µg/mL and the MIC (Pseudomonas aeruginosa) was 50 µg/mL (≈ 139 µM). The MIC (Staphylococcus aureus) was > 50 µg/mL, the MIC (Trichophyton benhamiae) was 25 µg/mL (≈ 69.3 µM) and the MIC [5] was > 50 µg/mL.

In the case of O=C1C=CC(=O)C(Sc2ccccc2C(=O)O)=C1, the MIC (Aspergillus fumigatus) is reported as > 50 µg/mL, the MIC (Candida albicans [3]) is reported as > 50 µg/mL and the MIC (Cryptococcus neoformans [4]) is reported as 50 µg/mL (≈ 192 µM). The MIC (Klebsiella pneumoniae) was 25 µg/mL (≈ 96.1 µM), the MIC (Microsporum canis) was > 50 µg/mL and the MIC (Pseudomonas aeruginosa) was 25 µg/mL (≈ 96.1 µM). The MIC (Staphylococcus aureus) was > 50 µg/mL, the MIC (Trichophyton benhamiae) was > 50 µg/mL and the MIC [5] was > 50 µg/mL.

O=C(O)CCCSC1=CC(=O)c2ccccc2C1=O was tested, and the MIC (Aspergillus fumigatus) was > 50 µg/mL, the MIC (Candida albicans [3]) was > 50 µg/mL and the MIC (Cryptococcus neoformans [4]) was > 50 µg/mL. The MIC (Klebsiella pneumoniae) was 50 µg/mL (≈ 181 µM), the MIC (Microsporum canis) was > 50 µg/mL and the T/C (Rattus norvegicus [6]) was 89%. For the same compound, the T/C (Rattus norvegicus [7]) was 96%, the T/C (Rattus norvegicus [8]) was 100% and the Survivors (Rattus norvegicus [9]) was 6. The Survivors (Rattus norvegicus [10]) was 6, the Survivors (Rattus norvegicus [11]) was 6 and the MIC (Staphylococcus aureus) was 12.5 µg/mL (≈ 45.2 µM). For the same compound, the MIC (Trichophyton benhamiae) was 25 µg/mL (≈ 90.5 µM).

With O=C1C(Sc2ccccc2)=C(Sc2ccccc2)C(=O)c2c(Cl)ccc(O)c21 the MIC (Aspergillus fumigatus) was 50 µg/mL (≈ 118 µM), the MIC (Candida albicans [3]) was > 50 µg/mL and the MIC (Cryptococcus neoformans [4]) was > 50 µg/mL. For the same compound, the MIC (Microsporum canis) was 50 µg/mL (≈ 118 µM) and the MIC (Trichophyton benhamiae) was > 50 µg/mL.

With O=C(O)CCCSC1=CC(=O)c2c(O)ccc(O)c2C1=O the MIC (Aspergillus fumigatus) was > 50 µg/mL, the MIC (Candida albicans [3]) was 3.12 µg/mL (≈ 10.1 µM) and the MIC (Cryptococcus neoformans [4]) was 1.56 µg/mL (≈ 5.06 µM). The MIC (Klebsiella pneumoniae) was 50 µg/mL (≈ 162 µM), the MIC (Microsporum canis) was 3.12 µg/mL (≈ 10.1 µM) and the MIC (Pseudomonas aeruginosa) was > 50 µg/mL. The MIC (Staphylococcus aureus) was > 50 µg/mL, the MIC (Trichophyton benhamiae) was 3.12 µg/mL (≈ 10.1 µM) and the MIC [5] was 12.5 µg/mL (≈ 40.5 µM).

For O=C1C=CC(=O)c2c1c(O)c1sc3ccccc3c(=O)c1c2O, the MIC (Aspergillus fumigatus) was > 50 µg/mL, the MIC (Candida albicans [3]) was > 50 µg/mL and the MIC (Cryptococcus neoformans [4]) was > 50 µg/mL. For the same compound, the MIC (Microsporum canis) was > 50 µg/mL and the MIC (Trichophyton benhamiae) was 25 µg/mL (≈ 77.1 µM).

In the case of O=C(O)CCCSC1=CC(=O)c2c(Cl)ccc(O)c2C1=O, the MIC (Aspergillus fumigatus) is reported as > 50 µg/mL, the MIC (Candida albicans [3]) is reported as > 50 µg/mL and the MIC (Cryptococcus neoformans [4]) is reported as > 50 µg/mL. For the same compound, the MIC (Microsporum canis) was > 50 µg/mL and the MIC (Trichophyton benhamiae) was 25 µg/mL (≈ 76.5 µM).

In the case of NYSTATIN, the MIC (Candida albicans [12]) is reported as 7.9 µg/mL and the MIC (Cryptococcus neoformans [13]) is reported as 3.9 µg/mL.

NC(=O)CCSC1=CC(=O)c2ccccc2C1=O gave a T/C (Rattus norvegicus [1]) of 49% and a Survivors (Rattus norvegicus [2]) of 4.

With GENTAMICIN the MIC (Klebsiella pneumoniae) was 0.39 µg/mL, the MIC (Pseudomonas aeruginosa) was 0.78 µg/mL and the MIC (Staphylococcus aureus) was 0.78 µg/mL.

O=C1C(=O)c2ccccc2C(O)=C1Sc1ccccc1 was tested, and the MIC (Aspergillus fumigatus) was > 50 µg/mL, the MIC (Candida albicans [3]) was 25 µg/mL (≈ 88.6 µM) and the MIC (Cryptococcus neoformans [4]) was > 50 µg/mL. For the same compound, the Inhibition (Influenza A virus) was 50%, the MIC (Microsporum canis) was 25 µg/mL (≈ 88.6 µM) and the MIC (Trichophyton benhamiae) was 6.25 µg/mL (≈ 22.1 µM).

In the case of O=C1C(Sc2cccc3ccccc23)=C(Sc2cccc3ccccc23)C(=O)c2c(Cl)ccc(O)c21, the MIC (Aspergillus fumigatus) is reported as > 50 µg/mL, the MIC (Candida albicans [3]) is reported as 50 µg/mL (≈ 95.2 µM) and the MIC (Cryptococcus neoformans [4]) is reported as > 50 µg/mL. For the same compound, the MIC (Microsporum canis) was > 50 µg/mL and the MIC (Trichophyton benhamiae) was 50 µg/mL (≈ 95.2 µM).

Work on O=C(O)CCSC1=CC(=O)c2ccccc2C1=O yielded an MIC (Klebsiella pneumoniae) of 50 µg/mL (≈ 191 µM), an MIC (Pseudomonas aeruginosa) of 12.5 µg/mL (≈ 47.7 µM) and a T/C (Rattus norvegicus [14]) of 110%. The T/C (Rattus norvegicus [15]) was “Toxic”, the T/C (Rattus norvegicus [8]) was 115% and the Survivors (Rattus norvegicus [16]) was 6. For the same compound, the Survivors (Rattus norvegicus [17]) was 1, the Survivors (Rattus norvegicus [11]) was 6 and the MIC (Staphylococcus aureus) was 12.5 µg/mL (≈ 47.7 µM). It also gave an MIC [5] of 25 µg/mL (≈ 95.3 µM).

For O=C1C(Sc2cccc3ccccc23)=C(Sc2cccc3ccccc23)C(=O)c2ccccc21, the MIC (Klebsiella pneumoniae) was > 50 µg/mL, the MIC (Pseudomonas aeruginosa) was > 50 µg/mL and the MIC (Staphylococcus aureus) was 50 µg/mL (≈ 105 µM). For the same compound, the MIC [5] was > 50 µg/mL.

For Clc1ccc(COC(Cn2ccnc2)c2ccc(Cl)cc2Cl)c(Cl)c1 (stereo not drawn) [MICONAZOLE], the MIC (Aspergillus fumigatus) was 12.5 µg/mL (≈ 30 µM), the MIC (Candida albicans [3]) was 25 µg/mL (≈ 60.1 µM) and the MIC (Cryptococcus neoformans [4]) was 12.5 µg/mL (≈ 30 µM). For the same compound, the MIC (Microsporum canis) was < 0.78 µg/mL and the MIC (Trichophyton benhamiae) was < 0.78 µg/mL.

O=C1C=C(Sc2ccccc2)C(=O)c2ccccc21 showed an MIC (Aspergillus fumigatus) of 25 µg/mL (≈ 93.9 µM), an MIC (Candida albicans [3]) of 12.5 µg/mL (≈ 46.9 µM) and an MIC (Cryptococcus neoformans [4]) of 1.56 µg/mL (≈ 5.86 µM). For the same compound, the MIC (Klebsiella pneumoniae) was > 50 µg/mL, the MIC (Microsporum canis) was < 0.98 µg/mL and the MIC (Pseudomonas aeruginosa) was > 50 µg/mL. For the same compound, the MIC (Staphylococcus aureus) was 25 µg/mL (≈ 93.9 µM), the MIC (Trichophyton benhamiae) was < 0.78 µg/mL and the MIC [5] was > 50 µg/mL.

O=C(O)CCSC1=CC(=O)c2c(O)ccc(O)c2C1=O showed an Inhibition (Influenza A virus) of 52%.

C[C@@H]1[C@H](O)[C@@H](C)/C=C/C=C/C=C/C=C/C=C/C=C/C=C/[C@H](O[C@@H]2O[C@H](C)[C@@H](O)[C@H](N)[C@@H]2O)C[C@@H]2O[C@](O)(C[C@@H](O)C[C@@H](O)[C@H](O)CC[C@@H](O)C[C@@H](O)CC(=O)O[C@H]1C)C[C@H](O)[C@H]2C(=O)O [AMPHOTERICIN B] showed an MIC (Candida albicans [3]) of 0.39 µg/mL (≈ 0.422 µM), an MIC (Cryptococcus neoformans [4]) of 0.78 µg/mL (≈ 0.844 µM) and an MIC (Microsporum canis) of 1.56 µg/mL (≈ 1.69 µM). It also gave an MIC (Trichophyton benhamiae) of 1.56 µg/mL (≈ 1.69 µM).

Source: ChEMBL document CHEMBL1146764, “Synthesis and evaluation of novel 1,4-naphthoquinone derivatives as antiviral, antifungal and anticancer agents” (2004)
